{"source": "ChEMBL document CHEMBL3352791", "about": "“Thioaryl naphthylmethanone oxime ether analogs as novel anticancer agents” (J Med Chem, 2014)", "key": {"[1]": {"target": "Angiopoietin-1 receptor (Homo sapiens) (UniProt Q02763)", "sequence (Q02763 whole entry)": "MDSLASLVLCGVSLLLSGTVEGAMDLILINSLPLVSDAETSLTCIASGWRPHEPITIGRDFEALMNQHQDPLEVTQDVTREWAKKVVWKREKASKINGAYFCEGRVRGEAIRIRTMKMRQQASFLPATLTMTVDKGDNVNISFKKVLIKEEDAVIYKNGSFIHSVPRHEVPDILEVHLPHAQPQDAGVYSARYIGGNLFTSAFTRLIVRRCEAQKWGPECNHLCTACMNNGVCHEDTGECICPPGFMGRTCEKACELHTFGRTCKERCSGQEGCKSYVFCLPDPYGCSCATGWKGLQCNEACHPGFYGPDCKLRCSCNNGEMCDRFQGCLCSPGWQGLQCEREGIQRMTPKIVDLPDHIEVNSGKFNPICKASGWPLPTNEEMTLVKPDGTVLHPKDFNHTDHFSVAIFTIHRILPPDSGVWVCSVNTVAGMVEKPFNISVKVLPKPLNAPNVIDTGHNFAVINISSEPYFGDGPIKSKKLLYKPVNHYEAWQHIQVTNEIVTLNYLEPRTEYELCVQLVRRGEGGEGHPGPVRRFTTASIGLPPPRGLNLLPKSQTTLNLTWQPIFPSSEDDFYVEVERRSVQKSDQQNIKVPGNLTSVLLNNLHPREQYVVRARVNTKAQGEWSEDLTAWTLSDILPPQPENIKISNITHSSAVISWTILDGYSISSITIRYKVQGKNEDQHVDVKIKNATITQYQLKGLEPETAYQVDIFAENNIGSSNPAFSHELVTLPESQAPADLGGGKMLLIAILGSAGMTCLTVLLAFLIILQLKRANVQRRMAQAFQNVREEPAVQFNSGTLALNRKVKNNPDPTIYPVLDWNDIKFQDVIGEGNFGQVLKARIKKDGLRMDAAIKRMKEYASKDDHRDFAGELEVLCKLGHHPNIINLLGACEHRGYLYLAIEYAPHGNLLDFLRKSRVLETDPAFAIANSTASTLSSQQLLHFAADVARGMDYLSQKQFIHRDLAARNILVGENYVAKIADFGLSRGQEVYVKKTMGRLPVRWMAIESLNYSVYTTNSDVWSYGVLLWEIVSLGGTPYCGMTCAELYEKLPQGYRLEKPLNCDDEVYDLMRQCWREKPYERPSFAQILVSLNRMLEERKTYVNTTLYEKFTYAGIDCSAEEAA", "assay": "Inhibition of Tie2 (unknown origin) at 10 uM", "in_short": "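Cell-free kinase profiling was run as a standard 33P-ATP-based in vitro kinase assay.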"}, "[2]": {"target": "Dual specificity calcium/calmodulin-dependent 3',5'-cyclic nucleotide phosphodiesterase 1A (Homo sapiens) (UniProt P54750)", "sequence (P54750 whole entry, canonical isoform)": "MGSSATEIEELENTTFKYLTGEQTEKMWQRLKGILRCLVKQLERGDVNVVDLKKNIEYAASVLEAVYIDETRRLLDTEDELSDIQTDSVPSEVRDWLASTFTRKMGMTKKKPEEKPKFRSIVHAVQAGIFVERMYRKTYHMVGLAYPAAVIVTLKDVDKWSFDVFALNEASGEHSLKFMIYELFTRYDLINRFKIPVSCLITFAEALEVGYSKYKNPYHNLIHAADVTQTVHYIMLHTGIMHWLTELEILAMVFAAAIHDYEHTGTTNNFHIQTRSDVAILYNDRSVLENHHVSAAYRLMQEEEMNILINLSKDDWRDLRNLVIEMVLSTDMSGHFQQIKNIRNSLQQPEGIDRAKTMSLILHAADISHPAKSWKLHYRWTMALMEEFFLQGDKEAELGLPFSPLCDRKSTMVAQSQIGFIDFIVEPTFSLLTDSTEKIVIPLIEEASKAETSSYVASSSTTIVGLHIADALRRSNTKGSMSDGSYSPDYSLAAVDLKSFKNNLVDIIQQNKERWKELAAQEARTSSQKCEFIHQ", "assay": "Inhibition of PDE1A3 (unknown origin) activity at 1 to 10 uM", "in_short": "(§1)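 Recombinant PDE isoform activity was read by fluorescence polarization. A binding reagent complexes with the nucleotide monophosphate that the phosphodiesterase generates from cAMP/cGMP, and this raises the polarization of the labelled substrate. Reference standards were PDE1A3 10µM IBMX, PDE2A3 1nM BAY 60-7550, PDE3CAT 1µM cilostazol, PDE4CAT rolipram, PDE5CAT 0.1µM sildenafil, PDE7A […], PDE8A1 10µM BRL-50481, PDE9A1 1µM SB 36216 and PDE11A1 dipyridamole.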"}, "[3]": {"target": "High affinity cGMP-specific 3',5'-cyclic phosphodiesterase 9A (Homo sapiens) (UniProt O76083)", "sequence (O76083 whole entry)": "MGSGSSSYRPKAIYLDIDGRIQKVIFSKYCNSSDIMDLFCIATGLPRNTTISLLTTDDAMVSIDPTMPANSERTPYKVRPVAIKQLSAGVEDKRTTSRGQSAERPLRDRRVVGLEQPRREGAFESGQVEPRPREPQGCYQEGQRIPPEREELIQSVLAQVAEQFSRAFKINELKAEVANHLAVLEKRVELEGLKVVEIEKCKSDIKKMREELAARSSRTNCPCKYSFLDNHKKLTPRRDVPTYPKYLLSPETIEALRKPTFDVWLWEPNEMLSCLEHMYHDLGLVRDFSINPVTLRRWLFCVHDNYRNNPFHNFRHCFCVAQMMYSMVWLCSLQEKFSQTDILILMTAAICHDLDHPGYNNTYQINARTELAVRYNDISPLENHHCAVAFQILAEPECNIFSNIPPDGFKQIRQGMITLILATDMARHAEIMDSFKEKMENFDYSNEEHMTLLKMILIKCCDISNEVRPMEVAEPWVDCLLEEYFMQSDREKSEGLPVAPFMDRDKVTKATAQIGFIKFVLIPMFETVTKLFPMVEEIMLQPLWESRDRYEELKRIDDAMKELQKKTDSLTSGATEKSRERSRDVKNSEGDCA", "assay": "Inhibition of PDE9A1 (unknown origin) activity at 1 to 10 uM", "in_short": "as §1"}, "MDA-MB-231 [4]": {"test_system": "MDA-MB-231", "assay": "Cytotoxicity against human MDA-MB-231 cells assessed as cell viability at 5 uM by MTT assay in presence of 100 ng/ml pertussis toxin for 16 hrs", "format": "functional, cell-based"}, "[5]": {"target": "Epidermal growth factor receptor (Homo sapiens) (UniProt P00533)", "sequence (P00533 whole entry)": "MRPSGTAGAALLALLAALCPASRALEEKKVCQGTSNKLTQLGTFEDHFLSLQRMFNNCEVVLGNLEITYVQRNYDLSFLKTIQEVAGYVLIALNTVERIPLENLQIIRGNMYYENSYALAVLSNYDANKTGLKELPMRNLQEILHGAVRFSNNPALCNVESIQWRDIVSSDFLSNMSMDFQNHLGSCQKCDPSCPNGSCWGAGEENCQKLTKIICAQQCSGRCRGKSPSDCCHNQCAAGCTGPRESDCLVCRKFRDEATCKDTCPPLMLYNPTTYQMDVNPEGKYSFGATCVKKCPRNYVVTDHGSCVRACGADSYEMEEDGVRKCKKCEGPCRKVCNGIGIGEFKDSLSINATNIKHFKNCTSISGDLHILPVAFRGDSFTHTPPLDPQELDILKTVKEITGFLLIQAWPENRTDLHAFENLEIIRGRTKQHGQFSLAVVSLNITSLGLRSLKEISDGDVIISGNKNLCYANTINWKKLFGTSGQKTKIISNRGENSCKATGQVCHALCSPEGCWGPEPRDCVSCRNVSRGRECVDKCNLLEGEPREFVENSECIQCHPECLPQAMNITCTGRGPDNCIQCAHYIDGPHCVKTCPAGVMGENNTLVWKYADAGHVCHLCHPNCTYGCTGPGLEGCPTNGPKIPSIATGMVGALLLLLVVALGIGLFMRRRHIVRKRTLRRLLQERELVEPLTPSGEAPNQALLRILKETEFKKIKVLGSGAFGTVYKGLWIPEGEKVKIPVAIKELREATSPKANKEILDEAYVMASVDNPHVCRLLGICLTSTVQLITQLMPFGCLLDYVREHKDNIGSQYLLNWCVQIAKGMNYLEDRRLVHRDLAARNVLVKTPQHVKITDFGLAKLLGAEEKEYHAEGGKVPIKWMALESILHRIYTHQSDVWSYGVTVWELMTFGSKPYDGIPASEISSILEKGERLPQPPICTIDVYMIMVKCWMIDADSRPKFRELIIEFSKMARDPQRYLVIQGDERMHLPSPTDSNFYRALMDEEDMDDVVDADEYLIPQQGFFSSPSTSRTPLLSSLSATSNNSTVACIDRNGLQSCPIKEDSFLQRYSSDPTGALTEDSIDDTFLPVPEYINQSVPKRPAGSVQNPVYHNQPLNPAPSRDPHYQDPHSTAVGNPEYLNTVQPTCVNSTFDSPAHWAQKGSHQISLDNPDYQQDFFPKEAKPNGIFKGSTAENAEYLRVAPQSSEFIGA", "assay": "Inhibition of EGF-induced EGFR phosphorylation at Tyr1068 in human MCF7 cells at 0.5 uM by ELISA", "format": "cell-based"}, "MCF7 [6]": {"test_system": "MCF7", "assay": "Antiproliferative activity against human […] cells assessed as absence of growth recovery treated > 5 uM for 24 hrs followed by maintained in drug free medium for 72 hrs by MTT assay", "format": "functional, cell-based"}, "MDA-MB-231 [7]": {"test_system": "MDA-MB-231", "assay": "Induction of apoptosis in human […] cells assessed as caspase 3 activation at 2.5 to 7.5 uM by Caspase-Glo assay", "format": "functional, cell-based", "in_short": "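Caspase-8, -9 and -3 activities measured with Caspase-Glo 8, 9 and 3 kits; mean ± SEM from three independent experiments.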"}, "MCF7 [8]": {"test_system": "MCF7", "assay": "Induction of apoptosis in human […] cells assessed as caspase 3 activation at 2.5 to 7.5 uM by Caspase-Glo assay", "format": "functional, cell-based", "in_short": "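Caspase-3 activity by Caspase-Glo 3 luminescent kit.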"}, "MCF7 [9]": {"test_system": "MCF7", "assay": "Induction of apoptosis in human […] cells", "format": "functional, cell-based"}, "MDA-MB-231 [10]": {"test_system": "MDA-MB-231", "assay": "Induction of apoptosis in human […] MDA-MB-231 cells assessed as increase in Bax to Bcl2 ratio at 5 uM after 24 hrs by immunoblotting analysis", "format": "functional, cell-based"}, "MDA-MB-231 [11]": {"test_system": "MDA-MB-231", "assay": "Inhibition of cell migration in human MDA-MB-231 cells assessed as […] at 1 uM after 24 hrs by wound healing assay", "format": "functional, cell-based"}, "MDA-MB-231 [12]": {"test_system": "MDA-MB-231", "assay": "Inhibition of VEGF-A expression in human MDA-MB-231 cells at 1 uM after 24 hrs by qPCR analysis", "format": "functional, cell-based", "in_short": "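Gene expression was measured by qPCR in MDA-MB-231 breast cancer cells treated with 1µM compound. GAPDH served as the housekeeping internal control.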"}, "MDA-MB-231 [13]": {"test_system": "MDA-MB-231", "assay": "Inhibition of MTA expression in human MDA-MB-231 cells at 1 uM after 24 hrs by qPCR analysis", "format": "functional, cell-based", "in_short": "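MDA-MB-231 cells treated at 1µM. Transcript levels measured by qPCR with GAPDH as internal control.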"}, "MDA-MB-231 [14]": {"test_system": "MDA-MB-231", "assay": "Inhibition of ALDH1 in human MDA-MB-231 cells at 5 to 20 uM after 8 days by FACS analysis", "format": "functional, cell-based", "in_short": "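ALDH1-positive MDA-MB-231 cells identified with Aldefluor reagent and quantified by flow cytometry.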"}, "[15]": {"target": "Epidermal growth factor receptor (Homo sapiens) (UniProt P00533)", "assay": "Inhibition of EGF-induced EGFR phosphorylation at Tyr1148 in human MDA-MB-231 cells at 1 uM by ELISA", "format": "cell-based"}, "[16]": {"target": "Epidermal growth factor receptor (Homo sapiens) (UniProt P00533)", "assay": "Inhibition of EGF-induced EGFR phosphorylation at Tyr1148 in human MCF7 cells at 1 uM by ELISA", "format": "cell-based"}, "[17]": {"target": "Epidermal growth factor receptor (Homo sapiens) (UniProt P00533)", "assay": "Inhibition of EGF-induced EGFR phosphorylation at Tyr1045 in human MCF7 cells at 1 uM by ELISA", "format": "cell-based"}, "[18]": {"target": "Mitogen-activated protein kinase; ERK1/ERK2 (Homo sapiens) (UniProt P27361+P28482)", "assay": "Inhibition of EGF-induced ERK1/2 phosphorylation in human MDA-MB-231 cells at 1 uM by ELISA", "format": "cell-based"}, "[19]": {"target": "Signal transducer and activator of transcription 3 (Homo sapiens) (UniProt P40763)", "sequence (P40763 whole entry)": "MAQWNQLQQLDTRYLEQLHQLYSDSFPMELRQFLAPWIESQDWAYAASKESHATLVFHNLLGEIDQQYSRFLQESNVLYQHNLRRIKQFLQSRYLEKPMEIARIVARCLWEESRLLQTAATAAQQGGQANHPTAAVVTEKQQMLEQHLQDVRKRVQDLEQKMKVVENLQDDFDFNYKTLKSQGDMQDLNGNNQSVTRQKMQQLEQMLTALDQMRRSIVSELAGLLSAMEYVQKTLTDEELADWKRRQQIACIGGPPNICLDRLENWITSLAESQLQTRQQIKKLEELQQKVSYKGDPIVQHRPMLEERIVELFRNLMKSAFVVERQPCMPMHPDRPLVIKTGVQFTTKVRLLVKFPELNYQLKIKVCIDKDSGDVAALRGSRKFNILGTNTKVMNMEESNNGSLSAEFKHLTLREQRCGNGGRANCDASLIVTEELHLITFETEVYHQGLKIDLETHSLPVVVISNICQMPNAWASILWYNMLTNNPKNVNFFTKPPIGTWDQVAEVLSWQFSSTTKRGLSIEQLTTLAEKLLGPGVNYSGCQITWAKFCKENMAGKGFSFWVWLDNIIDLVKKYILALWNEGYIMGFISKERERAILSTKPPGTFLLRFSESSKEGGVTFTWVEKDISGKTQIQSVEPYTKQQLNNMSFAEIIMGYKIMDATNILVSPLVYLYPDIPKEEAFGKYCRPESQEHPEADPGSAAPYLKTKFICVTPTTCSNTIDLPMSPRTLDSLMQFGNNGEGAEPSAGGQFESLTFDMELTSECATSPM", "assay": "Inhibition of EGF-induced STAT3 phosphorylation in human MCF7 cells at 1 uM by ELISA", "format": "cell-based"}, "[20]": {"target": "RAC-alpha serine/threonine-protein kinase (Homo sapiens) (UniProt P31749)", "sequence (P31749 whole entry)": "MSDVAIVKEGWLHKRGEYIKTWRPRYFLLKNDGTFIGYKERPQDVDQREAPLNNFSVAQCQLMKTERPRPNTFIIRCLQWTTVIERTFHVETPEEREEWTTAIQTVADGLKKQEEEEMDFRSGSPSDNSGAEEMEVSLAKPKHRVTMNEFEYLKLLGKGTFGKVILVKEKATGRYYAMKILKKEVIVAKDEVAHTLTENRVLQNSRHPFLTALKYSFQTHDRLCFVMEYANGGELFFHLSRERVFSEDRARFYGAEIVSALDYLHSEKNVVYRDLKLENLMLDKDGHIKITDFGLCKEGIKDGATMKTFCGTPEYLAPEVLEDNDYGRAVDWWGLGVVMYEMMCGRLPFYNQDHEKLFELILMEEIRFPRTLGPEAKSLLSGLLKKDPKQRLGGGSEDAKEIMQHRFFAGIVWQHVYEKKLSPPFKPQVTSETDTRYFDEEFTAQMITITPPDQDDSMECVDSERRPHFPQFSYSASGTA", "assay": "Inhibition of basal level AKT phosphorylation in human MDA-MB-231 cells at 1 uM by ELISA", "format": "cell-based"}, "[21]": {"assay": "Antiproliferative activity against human prostate, androgen receptor positive DU145 cells after 24 hrs by MTT assay", "format": "functional, cell-based, DU-145", "conditions": "du-145"}, "[22]": {"assay": "Antiproliferative activity against human HCT116 cells after 24 hrs by MTT assay", "format": "functional, cell-based", "conditions": "HCT-116, 24 h", "in_short": "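MTT viability: cells seeded at 1×10^4 per well in DMEM with 10% FBS, left to adhere overnight, then serum-starved 4 h. Compounds were given at a range of doses, with 0.1% DMSO vehicle as control. EC50 was taken from dose-response curves spanning 100nM-50µM. Data are mean ± SEM from at least three independent experiments.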"}, "[23]": {"assay": "Cytotoxicity against human MCF10A cells after 72 hrs by MTT assay", "format": "ADME, cell-based", "conditions": "MCF-10A"}, "MDA-MB-231 [24]": {"test_system": "MDA-MB-231", "assay": "Cell cycle arrest in human […] cells assessed as accumulation at G1 phase at 2.5 uM by propidium iodide staining by FACS analysis (reference value: 63.74%)", "format": "functional"}, "Mus musculus": {"test_system": "Mus musculus", "assay": "Toxicity in human MCF7 cells xenografted in NIH-3 mouse assessed as changed in body weight at 16 mg/kg, po for 29 days relative to control", "format": "organism-based", "set-up": "dose 16 mg/kg, route oral", "conditions": "in vivo, 696 h"}, "MCF7 [25]": {"test_system": "MCF7", "assay": "Antitumor activity against human MCF7 cells xenografted in NIH-3 mouse assessed as reduction in tumor volume at 16 mg/kg, po for 29 days relative to control", "format": "functional", "conditions": "MCF7, 696 h", "in_short": "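MCF-7 cells (5x10^6 in 100μl PBS) injected intraperitoneally into NIH-III nude mice; after tumor induction, groups of n=10 dosed orally daily for 29 days at 8 or 16 mg/kg/day in 1% carboxymethyl cellulose (vehicle controls). Tumor diameter by vernier calipers every third day; volume = π/6×d³ (d mean diameter).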"}}, "note": "Activity calls are given as the source filed them. The rule behind the calls is not given here.", "data": [{"molecule": "CCN(CC)CCO/N=C(\\c1ccc(SC)cc1)c1cccc2ccccc12", "values": [{"measurement": "inhibition", "setting": "[1]", "value": "inactive"}, {"measurement": "inhibition", "setting": "[2]", "value": "inactive"}, {"measurement": "inhibition", "setting": "[3]", "value": "inactive"}, {"measurement": "inhibition", "setting": "MDA-MB-231 [4]", "value": "inactive"}, {"measurement": "inhibition", "setting": "[5]", "value": "Active"}, {"measurement": "Activity", "setting": "MCF7 [6]", "value": "Active"}, {"measurement": "Activity", "setting": "MDA-MB-231 [7]", "value": "Active"}, {"measurement": "Activity", "setting": "MCF7 [8]", "value": "inactive"}, {"measurement": "Activity", "setting": "MCF7 [9]", "value": "Active"}, {"measurement": "Activity", "setting": "MDA-MB-231 [10]", "value": "Active"}, {"measurement": "inhibition", "setting": "MDA-MB-231 [11]", "value": "Active"}, {"measurement": "inhibition", "setting": "MDA-MB-231 [12]", "value": "Active"}, {"measurement": "inhibition", "setting": "MDA-MB-231 [13]", "value": "Active"}, {"measurement": "inhibition", "setting": "MDA-MB-231 [14]", "value": "Active"}, {"measurement": "inhibition", "setting": "[15]", "value": "Active"}, {"measurement": "inhibition", "setting": "[16]", "value": "Active"}, {"measurement": "inhibition", "setting": "[17]", "value": "Active"}, {"measurement": "inhibition", "setting": "[18]", "value": "Active"}, {"measurement": "inhibition", "setting": "[19]", "value": "Active"}, {"measurement": "inhibition", "setting": "[20]", "value": "inactive"}]}, {"molecule": "CCN(CC)CCO/N=C(\\c1ccc(SC)cc1)c1cccc2ccccc12.O=C(O)C(=O)O", "values": [{"measurement": "EC50", "setting": "[21]", "value": 9, "unit": "µM"}, {"measurement": "EC50", "setting": "[22]", "value": 7.7, "unit": "µM"}, {"measurement": "IC50", "setting": "[23]", "value": 50, "unit": "µM"}, {"measurement": "Activity", "setting": "MDA-MB-231 [24]", "value": 80.13, "unit": "%"}, {"measurement": "Activity", "setting": "Mus musculus", "value": "Non-toxic"}, {"measurement": "inhibition in vivo at 16 mg/kg", "setting": "MCF7 [25]", "value": 50, "unit": "%"}]}]}
